This note sets out measurements from ChEMBL document CHEMBL1914425, “Amine-alkyl derivatives of hydantoin: new tool to combat resistant bacteria” (2011).

Converted amounts (≈) assume the structure as drawn. The source made the active and inactive calls. No cut-off for these calls is given here.

What is called MIC is the lowest concentration that inhibits growth of the organism.

Assay [1] deals with Klebsiella aerogenes. In words: Antibacterial activity against Enterobacter aerogenes ATCC 13048 after 18 hrs by two fold serial dilution method. As to conditions: ATCC 13048, 18 h. Type of assay: functional.
Assay [2] deals with Klebsiella aerogenes. As to the kind of experiment: Antibacterial activity against AcrAB-TolC-over producing Enterobacter aerogenes CM-64 after 18 hrs by two fold serial dilution method. The note with it: CM-64, 18 h. Type of assay: functional.
In assay [3] the test system is Klebsiella aerogenes. In words: Inhibition of AcrAB-TolC efflux pump in Enterobacter aerogenes CM-64 assessed as effect on nalidixic acid MIC at 62.5 uM relative to control.
Assay [4] has as its system Klebsiella aerogenes. As to the kind of experiment: Inhibition of AcrAB-TolC efflux pump in Enterobacter aerogenes ATCC 13048 assessed as effect on nalidixic acid MIC at 62.5 uM relative to control.
Assay [5] has as its system Klebsiella aerogenes. As to the kind of experiment: Inhibition of AcrAB-TolC efflux pump in Enterobacter aerogenes ATCC 13048 assessed as effect on nalidixic acid MIC at 100 uM relative to control. Summed up: (§1)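 Nalidixic acid MIC (two-fold serial dilutions, about 10^6 cells/mL Mueller-Hinton broth, 18 h, 37 C) determined with a fixed sub-inhibitory level of compound present during incubation. Activity gain A = nalidixic acid MIC without compound divided by MIC with compound. PAbN at 0.050 mM served as reference inhibitor.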

Assay [6] relates to Klebsiella aerogenes. As to the kind of experiment: Inhibition of AcrAB-TolC efflux pump in Enterobacter aerogenes CM-64 assessed as fold decrease in nalidixic acid MIC at 100 uM relative to control. In outline: as §1
In assay [7] the test system is Klebsiella aerogenes. In words: Inhibition of AcrAB-TolC efflux pump in Enterobacter aerogenes ATCC 13048 assessed as fold decrease in nalidixic acid MIC at 62.5 uM relative to control. Summed up: as §1
Assay [8] relates to Klebsiella aerogenes. As to the kind of experiment: Inhibition of AcrAB-TolC efflux pump in Enterobacter aerogenes CM-64 assessed as fold decrease in nalidixic acid MIC at 62.5 uM relative to control. Summed up: as §1
In assay [9] the test system is Klebsiella aerogenes. As to the kind of experiment: Inhibition of AcrAB-TolC efflux pump in Enterobacter aerogenes CM-64 assessed as fold decrease in nalidixic acid MIC at 333 uM relative to control. Summed up:
as §1

Take `O=C(O)CN1C(=O)N(CCCCCN2CCCN3CCCN=C23)C(c2ccccc2)(c2ccccc2)C1=O`: the MIC in the assay on Klebsiella aerogenes [1] and against Klebsiella aerogenes [2] was 1250 µM (≈ 647 µg/mL) in each case. Moreover, the inhibition result in the assay on Klebsiella aerogenes [3] and in the assay on Klebsiella aerogenes [4] was “inactive” throughout.
As to `COC(=O)CN1C(=O)N(CC(O)CNC(C)C)C(c2ccccc2)(c2ccccc2)C1=O` (configuration not stated), the MIC in the assay with Klebsiella aerogenes [1] and against Klebsiella aerogenes [2] was 125 µM (≈ 54.9 µg/mL) throughout. Besides, the inhibition entry in the assay with Klebsiella aerogenes [3] and in the assay on Klebsiella aerogenes [4] was “inactive” in each case.
In the case of `COC(=O)CN1C(=O)N(CCCN2CCN(c3ccccc3)CC2)C(c2ccccc2)(c2ccccc2)C1=O`, the MIC against Klebsiella aerogenes [1] and in the assay on Klebsiella aerogenes [2] was over 500 µM in each case. Further, in the assay on Klebsiella aerogenes [5], the inhibition entry was “inactive”.
With `CCOC(=O)N1CCN(CCCCCN2C(=O)N(CC(=O)OC)C(=O)C2(c2ccccc2)c2ccccc2)CC1`, the MIC against Klebsiella aerogenes [1] and against Klebsiella aerogenes [2] was 1250 µM (≈ 688 µg/mL) throughout. Further, the inhibition result with Klebsiella aerogenes [3] and in the assay on Klebsiella aerogenes [4] was “inactive” throughout.
`NCCCCN1C(=O)N(CC(=O)O)C(=O)C1(c1ccccc1)c1ccccc1`: the MIC against Klebsiella aerogenes [1] and in the assay with Klebsiella aerogenes [2] was 1250 µM (≈ 477 µg/mL) each time. Moreover, the inhibition entry in the assay on Klebsiella aerogenes [3] and with Klebsiella aerogenes [4] was “inactive” each time.
Consider `COC(=O)CN1C(=O)N(CC(CN2CCN(c3ccccc3)CC2)OC(C)=O)C(c2ccccc2)(c2ccccc2)C1=O` (configuration not stated), for which the minimum inhibitory concentration (MIC) in the assay with Klebsiella aerogenes [1] and against Klebsiella aerogenes [2] was 250 µM (≈ 146 µg/mL) each time.
As for `O=C1NC(=O)C(c2ccccc2)(c2ccccc2)N1CCCCN1CCN(c2ccccc2)CC1`, the MIC against Klebsiella aerogenes [1] and in the assay on Klebsiella aerogenes [2] was over 500 µM throughout. Besides, in the assay with Klebsiella aerogenes [5], the inhibition entry was “inactive”.
In the case of `COc1ccccc1N1CCN(CCCN2C(=O)N(C)C(=O)C2(c2ccccc2)c2ccccc2)CC1`, the MIC with Klebsiella aerogenes [1] and against Klebsiella aerogenes [2] was over 500 µM throughout. The inhibition entry in the assay on Klebsiella aerogenes [5] is “inactive”.
As to `CCOC(=O)N1CCN(CCCCN2C(=O)N(CC(=O)O)C(=O)C2(c2ccccc2)c2ccccc2)CC1`, the MIC in the assay with Klebsiella aerogenes [1] and in the assay on Klebsiella aerogenes [2] was 1250 µM (≈ 653 µg/mL) throughout. The inhibition entry in the assay on Klebsiella aerogenes [3] and in the assay on Klebsiella aerogenes [4] was “inactive” throughout.
In the case of `COC(=O)CN1C(=O)N(CCCCN2CCN(c3ccccc3)CC2)C(c2ccccc2)(c2ccccc2)C1=O`, the MIC with Klebsiella aerogenes [1] and with Klebsiella aerogenes [2] was over 500 µM in each case. In addition, the fold change (FC) in the assay with Klebsiella aerogenes [6] is 4. Besides, in the assay on Klebsiella aerogenes [5], the inhibition entry was “inactive”.
As for `O=C(O)CN1C(=O)N(CCCN2CCCN3CCCN=C32)C(c2ccccc2)(c2ccccc2)C1=O`, the MIC against Klebsiella aerogenes [1] and in the assay on Klebsiella aerogenes [2] was 1250 µM (≈ 612 µg/mL) throughout. The inhibition result in the assay on Klebsiella aerogenes [3] and with Klebsiella aerogenes [4] was “inactive” throughout.
With `CCOC(=O)N1CCN(CCCCCCN2C(=O)N(CC(=O)OC)C(=O)C2(c2ccccc2)c2ccccc2)CC1`, the MIC against Klebsiella aerogenes [1] and against Klebsiella aerogenes [2] was 1250 µM (≈ 706 µg/mL) in each case. The inhibition entry in the assay with Klebsiella aerogenes [3] and with Klebsiella aerogenes [4] was “inactive” each time.
As to `NCCCCCCN1C(=O)N(CC(=O)O)C(=O)C1(c1ccccc1)c1ccccc1`, the MIC against Klebsiella aerogenes [1] and against Klebsiella aerogenes [2] was 1250 µM (≈ 512 µg/mL) each time. Besides, the inhibition entry in the assay with Klebsiella aerogenes [3] and in the assay on Klebsiella aerogenes [4] was “inactive” each time.
`O=C(O)CN1C(=O)N(CCCCCCN2CCCN3CCCN=C23)C(c2ccccc2)(c2ccccc2)C1=O`: the minimal inhibitory concentration (MIC) in the assay with Klebsiella aerogenes [1] and with Klebsiella aerogenes [2] was 1250 µM (≈ 665 µg/mL) each time. In addition, the inhibition entry with Klebsiella aerogenes [3] and in the assay with Klebsiella aerogenes [4] was “inactive” each time.
As for `CC(=O)OC(CN1CCN(c2ccccc2)CC1)CN1C(=O)N(C)C(=O)C1(c1ccccc1)c1ccccc1` (configuration not stated), the MIC in the assay with Klebsiella aerogenes [1] and against Klebsiella aerogenes [2] was over 500 µM in each case. For the same molecule, the inhibition entry in the assay on Klebsiella aerogenes [5] is “inactive”.
Regarding `COc1ccccc1N1CCN(CC(O)CN2C(=O)N(CC(=O)O)C(=O)C2(c2ccccc2)c2ccccc2)CC1` (configuration not stated), the figures for the MIC in the assay with Klebsiella aerogenes [1] and in the assay on Klebsiella aerogenes [2] were 125 µM (≈ 69.8 µg/mL) and 250 µM (≈ 140 µg/mL), respectively. The values for the fold change (FC) in the assay on Klebsiella aerogenes [7] and in the assay with Klebsiella aerogenes [8] were 2 and 4, respectively.
For `CN1C(=O)N(CC(O)CN2CCN(c3ccccc3)CC2)C(c2ccccc2)(c2ccccc2)C1=O` (configuration not stated), the MIC against Klebsiella aerogenes [1] and in the assay with Klebsiella aerogenes [2] was over 500 µM in each case. In addition, in the assay with Klebsiella aerogenes [5], the inhibition result is “inactive”.
For `COc1ccccc1N1CCN(CCCCN2C(=O)N(CC(=O)O)C(=O)C2(c2ccccc2)c2ccccc2)CC1`, the MIC in the assay on Klebsiella aerogenes [1] was 62.5 µM (≈ 34.8 µg/mL); against Klebsiella aerogenes [2], 250 µM (≈ 139 µg/mL). Further, the fold change (FC) in the assay with Klebsiella aerogenes [7] worked out at 2; in the assay on Klebsiella aerogenes [8] it was 4.
On to `CCOC(=O)N1CCN(CCCCN2C(=O)N(CC(=O)OC)C(=O)C2(c2ccccc2)c2ccccc2)CC1`, for which the MIC in the assay with Klebsiella aerogenes [1] and against Klebsiella aerogenes [2] was 1250 µM (≈ 671 µg/mL) each time. The inhibition result in the assay with Klebsiella aerogenes [3] and in the assay with Klebsiella aerogenes [4] was “inactive” throughout.
In the case of `COC(=O)CN1C(=O)N(CCCCCCCCN2CCNCC2)C(c2ccccc2)(c2ccccc2)C1=O`, the MIC against Klebsiella aerogenes [1] and in the assay on Klebsiella aerogenes [2] was 1250 µM (≈ 651 µg/mL) in each case. Moreover, the inhibition result in the assay with Klebsiella aerogenes [3] and in the assay with Klebsiella aerogenes [4] was “inactive” in each case.
For `O=C(O)CN1C(=O)N(CCCCN2CCCN3CCCN=C23)C(c2ccccc2)(c2ccccc2)C1=O`, the minimal inhibitory concentration (MIC) with Klebsiella aerogenes [1] and in the assay with Klebsiella aerogenes [2] was 1250 µM (≈ 630 µg/mL) in each case. Further, the inhibition result in the assay on Klebsiella aerogenes [3] and in the assay with Klebsiella aerogenes [4] was “inactive” in each case.
On to `CCOC(=O)N1CCN(CCCCCCCCN2C(=O)N(CC(=O)OC)C(=O)C2(c2ccccc2)c2ccccc2)CC1`, for which the MIC in the assay with Klebsiella aerogenes [1] and against Klebsiella aerogenes [2] was 1250 µM (≈ 741 µg/mL) each time. Moreover, the inhibition entry in the assay with Klebsiella aerogenes [3] and in the assay on Klebsiella aerogenes [4] was “inactive” throughout.
With `COC(=O)CN1C(=O)N(CC(O)CN2CCN(c3ccccc3)CC2)C(c2ccccc2)(c2ccccc2)C1=O` (configuration not stated), the MIC against Klebsiella aerogenes [1] and against Klebsiella aerogenes [2] was 5000 µM (≈ 2710 µg/mL) each time. Also, the fold change (FC) with Klebsiella aerogenes [9] turned out to be 4.
As for `NCCCN1C(=O)N(CC(=O)O)C(=O)C1(c1ccccc1)c1ccccc1`, the MIC in the assay on Klebsiella aerogenes [1] and against Klebsiella aerogenes [2] was 1250 µM (≈ 459 µg/mL) in each case. Besides, the inhibition result in the assay on Klebsiella aerogenes [3] and with Klebsiella aerogenes [4] was “inactive” throughout.
For `CN1C(=O)N(CCCCCN2CCN(c3ccccc3)CC2)C(c2ccccc2)(c2ccccc2)C1=O`, the MIC against Klebsiella aerogenes [1] and in the assay with Klebsiella aerogenes [2] was over 500 µM each time. The fold change (FC) in the assay with Klebsiella aerogenes [6] came out at 4. The inhibition result in the assay with Klebsiella aerogenes [5] was “inactive”.
